# Assay results taken from article PMC9482816 (Journal of medicinal chemistry, 2022).
# “Also recorded” adds a separate entry of the source.
# Columns and labels:
# [1] = system: H3K9me2 level in MDA-MB-231 cells; test: Western blot analysis for H3K9me2 in MDA-MB-231 cells; assay type: cell-based; conditions: 0.2, 1, or 5 μM for 24, 48, or 72 h
# [2] = system: H3K9me2 level in K562 cells; test: Western blot analysis for H3K9me2 in K562 cells; assay type: cell-based; conditions: treated for 48 h
# G9a [3] = target: T1, G9a (Homo sapiens, UniProt Q96KQ7); test: Mass spectrometry based analysis of G9a-inhibitor adduct formation; assay type: binding; conditions: for covalent modification of G9a (MS-based analysis, in words): after 1 h of incubation
# T1 sequence (Q96KQ7 913-1193): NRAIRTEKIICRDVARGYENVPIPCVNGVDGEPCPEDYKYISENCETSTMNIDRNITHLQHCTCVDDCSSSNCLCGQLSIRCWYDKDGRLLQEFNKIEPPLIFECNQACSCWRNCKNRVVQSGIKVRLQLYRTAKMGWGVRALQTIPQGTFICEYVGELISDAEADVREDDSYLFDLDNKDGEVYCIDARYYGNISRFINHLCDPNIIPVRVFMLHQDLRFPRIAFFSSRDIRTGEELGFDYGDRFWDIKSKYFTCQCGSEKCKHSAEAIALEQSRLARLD
# Procedure, shortened: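 Purified human G9a catalytic domain (residues 913–1193), 5 μM in 50 mM Tris-HCl pH 7.5, 150 mM NaCl, incubated 1 h at room temperature with 50 μM test compound or DMSO. Intact protein analysed by electrospray LC/TOF mass spectrometry. Protein–inhibitor adduct quantified from the mass shift over unmodified G9a (34 314 Da).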
# G9a [4] = target: T2, G9a (Homo sapiens, UniProt Q96KQ7); test: Radioactivity-based scintillation proximity biochemical assay, G9a; conditions: preincubation 5, 15, 45 min
# T2 sequence (Q96KQ7 1-1210): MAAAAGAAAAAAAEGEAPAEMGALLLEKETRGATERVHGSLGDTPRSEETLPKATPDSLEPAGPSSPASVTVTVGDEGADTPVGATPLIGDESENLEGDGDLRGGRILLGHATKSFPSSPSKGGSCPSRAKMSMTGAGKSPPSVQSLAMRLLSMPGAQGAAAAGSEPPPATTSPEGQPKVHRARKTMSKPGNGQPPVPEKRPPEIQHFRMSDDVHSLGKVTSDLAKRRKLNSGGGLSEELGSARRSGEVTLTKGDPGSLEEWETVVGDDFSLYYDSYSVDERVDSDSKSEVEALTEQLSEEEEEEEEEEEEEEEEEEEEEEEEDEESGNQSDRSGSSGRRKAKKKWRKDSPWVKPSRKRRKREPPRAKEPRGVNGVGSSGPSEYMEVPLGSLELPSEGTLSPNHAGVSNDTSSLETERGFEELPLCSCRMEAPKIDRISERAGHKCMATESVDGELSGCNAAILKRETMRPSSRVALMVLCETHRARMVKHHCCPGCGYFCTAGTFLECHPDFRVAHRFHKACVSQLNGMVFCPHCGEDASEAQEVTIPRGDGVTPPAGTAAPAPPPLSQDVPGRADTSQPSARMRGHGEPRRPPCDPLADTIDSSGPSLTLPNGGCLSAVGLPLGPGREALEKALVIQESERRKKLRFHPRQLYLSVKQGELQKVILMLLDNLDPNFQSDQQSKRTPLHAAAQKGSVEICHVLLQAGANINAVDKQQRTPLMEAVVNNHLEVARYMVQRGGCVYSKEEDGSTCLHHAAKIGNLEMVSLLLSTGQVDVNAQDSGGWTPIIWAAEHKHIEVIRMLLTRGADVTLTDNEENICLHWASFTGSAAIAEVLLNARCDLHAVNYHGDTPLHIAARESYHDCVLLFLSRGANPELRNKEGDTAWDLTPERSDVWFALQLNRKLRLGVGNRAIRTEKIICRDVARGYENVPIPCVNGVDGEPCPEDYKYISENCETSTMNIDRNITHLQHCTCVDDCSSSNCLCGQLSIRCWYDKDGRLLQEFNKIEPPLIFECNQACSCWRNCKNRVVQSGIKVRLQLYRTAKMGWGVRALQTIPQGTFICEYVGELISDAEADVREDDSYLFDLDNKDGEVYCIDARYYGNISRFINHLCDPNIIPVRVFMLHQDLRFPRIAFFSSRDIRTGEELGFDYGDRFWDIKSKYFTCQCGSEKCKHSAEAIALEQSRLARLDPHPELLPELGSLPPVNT
# Procedure, shortened: (§1)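 Tritiated methyl transfer from SAM to H3 peptide, read by scintillation proximity. Enzymes are recombinant human catalytic domains: G9a (913–1193) and GLP (982–1266), each at 5 nM. Substrate is H3 peptide at 0.05 μM and SAM cofactor at 1 μM. Test compound is preincubated with enzyme for 5, 15 or 45 min. Run by a contract lab in four replicates.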
# GLP [5] = target: T3, GLP (Homo sapiens, UniProt Q9H9B1); test: Isothermal titration calorimetry; assay type: binding; conditions: ITC
# T3 sequence (Q9H9B1 982-1266): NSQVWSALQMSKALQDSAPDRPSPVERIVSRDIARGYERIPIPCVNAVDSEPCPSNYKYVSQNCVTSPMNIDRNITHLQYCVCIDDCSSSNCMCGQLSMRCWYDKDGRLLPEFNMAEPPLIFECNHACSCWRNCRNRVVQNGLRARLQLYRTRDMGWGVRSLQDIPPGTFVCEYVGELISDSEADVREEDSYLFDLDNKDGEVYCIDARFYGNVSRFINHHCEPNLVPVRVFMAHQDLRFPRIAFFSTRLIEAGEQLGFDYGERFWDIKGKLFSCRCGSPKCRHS
# GLP [6] = target: T4, GLP (Homo sapiens, UniProt Q9H9B1); test: Radioactivity-based scintillation proximity biochemical assay, GLP; conditions: preincubation 5, 15, 45 min
# T4 sequence (Q9H9B1 1-1298): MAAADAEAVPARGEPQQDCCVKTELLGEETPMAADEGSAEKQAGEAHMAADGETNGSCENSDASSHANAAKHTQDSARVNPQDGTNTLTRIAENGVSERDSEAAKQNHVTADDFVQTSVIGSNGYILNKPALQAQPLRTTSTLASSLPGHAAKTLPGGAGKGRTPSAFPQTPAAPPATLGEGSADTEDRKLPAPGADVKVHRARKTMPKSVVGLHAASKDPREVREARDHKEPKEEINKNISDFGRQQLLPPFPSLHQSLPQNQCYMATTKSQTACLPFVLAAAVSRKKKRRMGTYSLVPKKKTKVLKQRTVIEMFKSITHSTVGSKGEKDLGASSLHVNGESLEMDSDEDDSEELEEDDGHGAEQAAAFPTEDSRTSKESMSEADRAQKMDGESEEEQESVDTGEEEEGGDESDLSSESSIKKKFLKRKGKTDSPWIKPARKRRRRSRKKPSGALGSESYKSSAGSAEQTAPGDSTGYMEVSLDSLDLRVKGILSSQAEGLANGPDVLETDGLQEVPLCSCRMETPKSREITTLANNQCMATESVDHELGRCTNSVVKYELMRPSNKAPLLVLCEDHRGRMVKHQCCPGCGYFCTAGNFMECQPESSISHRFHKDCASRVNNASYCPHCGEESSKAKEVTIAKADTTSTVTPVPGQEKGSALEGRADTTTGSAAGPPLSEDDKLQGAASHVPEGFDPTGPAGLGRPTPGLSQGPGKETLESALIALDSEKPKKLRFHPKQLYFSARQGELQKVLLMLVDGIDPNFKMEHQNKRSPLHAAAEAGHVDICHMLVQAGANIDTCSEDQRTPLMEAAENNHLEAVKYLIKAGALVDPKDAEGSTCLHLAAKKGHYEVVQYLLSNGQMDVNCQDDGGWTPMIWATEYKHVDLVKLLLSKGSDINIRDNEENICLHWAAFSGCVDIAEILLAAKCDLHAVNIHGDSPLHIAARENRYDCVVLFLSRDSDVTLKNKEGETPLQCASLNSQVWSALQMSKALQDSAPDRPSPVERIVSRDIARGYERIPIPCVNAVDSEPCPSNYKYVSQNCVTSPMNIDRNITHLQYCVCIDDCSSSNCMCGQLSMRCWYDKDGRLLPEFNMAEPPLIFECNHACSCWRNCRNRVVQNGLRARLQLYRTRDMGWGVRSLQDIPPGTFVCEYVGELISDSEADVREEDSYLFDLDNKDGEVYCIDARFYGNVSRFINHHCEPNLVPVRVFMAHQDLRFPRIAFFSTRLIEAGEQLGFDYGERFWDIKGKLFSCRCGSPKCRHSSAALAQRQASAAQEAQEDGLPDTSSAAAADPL
# Procedure, shortened: as §1
# [7] = system: 21 other methyltransferases (PKMTs and PRMTs); test: Selectivity assays against other methyltransferases; assay type: biochemical; conditions: compound at 1 μM; any of the 21 enzymes
# Procedure, shortened: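 Radioactivity-based scintillation proximity format that follows transfer of the 3H-labelled methyl group from SAM to substrate. Test compound at 1 μM, run in duplicate against each methyltransferase. Inhibition expressed as percentage of control enzyme activity.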
# MDA-MB-231 cells = test: Cytotoxicity assay; assay type: cell-based; conditions: 3 days, CCK-8 (Figure S2)
# Procedure, shortened: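 MDA-MB-231 cells are seeded at 1 × 10^4 cells per well and exposed to test compound at various concentrations for 3 days. Viability is read with CCK-8 following the kit protocol. Values are plotted from triplicate experiments.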
fold improved binding affinity to GLP compared to UNC0642 (GLP [5]) [fold],SMILES,reduction of H3K9me2 level in MDA-MB-231 cells [1],reduction of H3K9me2 level in K562 cells [2],"covalent modification of G9a (MS-based analysis, in words) (G9a [3])",inhibition of G9a compared to GLP (G9a [4]),inhibitory activity against G9a with preincubation time (G9a [4]),inhibitory activity against GLP with preincubation time (GLP [6]),"rate of G9a adduct formation compared to GLP adduct (G9a [3]; mass spectrometry, 0-120 min, 5 μM G9a or GLP, 50 μM compound)",inhibition effect against 21 PKMTs and PRMTs [7] [%],inhibition of cell growth in MDA-MB-231 cells (MDA-MB-231 cells)
,"C=CC(=O)Nc1nc(NC2CCN(C(C)C)CC2)c2cc(OC)c(OCCCN3CCCC3)cc2n1 [Compound 1, N-(4-((1-Isopropylpiperidin-4-yl)amino)-6-methoxy-7-(3-(pyrrolidin-1-yl)propoxy)-quinazolin-2-yl)acrylamide]",slightly lower potency than UNC0642 and compound 9,reduced the H3K9me2 level in K562 cells,,,,,,,
,"C=CC(=O)N(C)c1nc(NC2CCN(C(C)C)CC2)c2cc(OC)c(OCCCN3CCCC3)cc2n1 [Compound 6, N-(4-((1-Isopropylpiperidin-4-yl)amino)-6-methoxy-7-(3-(pyrrolidin-1-yl)propoxy)-quinazolin-2-yl)-N-methylacrylamide]",,,completely lost its ability to covalently modify G9a,,,,,,
1.3,"C=CC(=O)Nc1cc(NC2CCN(C(C)C)CC2)c2cc(OC)c(OCCCN3CCCC3)cc2n1 [Compound 8, N-(4-((1-Isopropylpiperidin-4-yl)amino)-6-methoxy-7-(3-(pyrrolidin-1-yl)propoxy)quinolin-2-yl)acrylamide]",effectively reduced the H3K9me2 mark in a concentration- and time-dependent manner; also recorded: improved potency compared to UNC0642 and compound 9,reduced the H3K9me2 level in K562 cells; also recorded: much better potency compared to compound 1 and slightly better potency compared to UNC0642,,more effectively inhibited G9a than GLP at all three time points,improved inhibitory activity against G9a and GLP with increased preincubation time,improved inhibitory activity against G9a and GLP with increased preincubation time,faster than that of the GLP–compound 8 adduct,≤ 50,more effective than compound 1 and UNC0642 in suppressing the growth of MDA-MB-231 cells
,"CCC(=O)Nc1cc(NC2CCN(C(C)C)CC2)c2cc(OC)c(OCCCN3CCCC3)cc2n1 [Compound 9, N-(4-((1-Isopropylpiperidin-4-yl)amino)-6-methoxy-7-(3-(pyrrolidin-1-yl)propoxy)quinolin-2-yl)propionamide]",displayed some cellular potency as a reversible inhibitor but was not as potent as compound 8,,did not covalently modify G9a,,,,,,
